# Compound activity (PubChem)
# This is a sample that favours compounds with a hit; in the whole collection about 4.1% have one here.
# KCNK9 block: KCNK9 potassium channel inhibitors, primary screen, HEK293 cells, thallium flux; B-score at 10 µM; FluxOR thallium flux fluorescence; active compounds read low; Potassium channel subfamily K member 9 (Homo sapiens), Q9NPC2; actives 1.2% (n = 310,000);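 active = ratio B-score over 3 SD below the library mean, with starting fluorescence within 5 SD of its mean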;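 also: negative B-score means less thallium flux so channel inhibition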
# Cl transport mod: KCC2 cotransporter modulators, thallium flux, primary screen, cell-based, HEK293 KCC2, FluoZin-2 fluorescence, MLSMR; Solute carrier family 12 member 5 (Homo sapiens), Q9H2X9; KCC2 cells, thallium flux FluoZin-2 fluorescence; B-score of Tl+ flux slope (higher = more flux/activation; lower = inhibition) at 10 µM; actives 2.2% (n = 190,000); AID 1456, 2008;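 active = thallium flux slope and its plate-corrected score both differing from the plate sample mean at a set confidence after two filtering rounds, in either direction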;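 also: slope of fluorescence scaled to starting intensity during 10 to 20 s after thallium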
# KCNQ1 block: inhibitors of human KCNQ1 channel, primary screen, cell-based, thallium flux, high-throughput; Potassium voltage-gated channel subfamily KQT member 1 (Homo sapiens), P51787; CHO-K1 KCNQ1, FluxOR thallium flux fluorescence; active compounds read high; B-score at 10 µM; actives 1.3% (n = 310,000); AID 2642, 2010;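 active = compounds whose thallium flux B-score, printed positive for inhibition, exceeds three library SD while starting fluorescence stays within three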;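 also: channel opened by potassium depolarization with thallium stimulus after 20 min compound exposure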
# KCNQ1 act: potentiators or activators of KCNQ1 channel, primary screen, cell-based, thallium flux, high-throughput. CHO-K1 KCNQ1, thallium flux FluxOR fluorescence; active compounds read high. B-score at 10 µM. actives 0.35% (n = 310,000);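 active = fluorescence ratio B-score, a plate-corrected score, at least three library SD, with initial intensity B-score within 5 SD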
#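 Doses: Single concentration per compound, DMSO matched to controls | Test system: KCNQ1-transfected CHO-K1 cells | Timing: 90 min dye loading and 20 min compound exposure, both at room temperature | Measured by: Kinetic FluxOR thallium fluorescence, 10-s 1-Hz baseline, 110-s post-stimulus read | Medium: Assay buffer with matched DMSO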
# hERG protect: hERG rescue from dofetilide block, primary screen, cell-based, CHO-hERG, FluxOR thallium flux, dofetilide IC70 | Voltage-gated inwardly rectifying potassium channel KCNH2 (Homo sapiens), Q12809 | dofetilide IC70 present | activation (rescue from dofetilide block), less the hit threshold, % at 10 µM | actives 0.51% (n = 310,000) | AID 1511, 2009;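 active = activation above the mean of controls blocked by dofetilide plus 5 SD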;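 also: thallium influx through hERG after potassium depolarization seen as dye fluorescence rise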
# Target sequence (Q12809 whole entry, looked up): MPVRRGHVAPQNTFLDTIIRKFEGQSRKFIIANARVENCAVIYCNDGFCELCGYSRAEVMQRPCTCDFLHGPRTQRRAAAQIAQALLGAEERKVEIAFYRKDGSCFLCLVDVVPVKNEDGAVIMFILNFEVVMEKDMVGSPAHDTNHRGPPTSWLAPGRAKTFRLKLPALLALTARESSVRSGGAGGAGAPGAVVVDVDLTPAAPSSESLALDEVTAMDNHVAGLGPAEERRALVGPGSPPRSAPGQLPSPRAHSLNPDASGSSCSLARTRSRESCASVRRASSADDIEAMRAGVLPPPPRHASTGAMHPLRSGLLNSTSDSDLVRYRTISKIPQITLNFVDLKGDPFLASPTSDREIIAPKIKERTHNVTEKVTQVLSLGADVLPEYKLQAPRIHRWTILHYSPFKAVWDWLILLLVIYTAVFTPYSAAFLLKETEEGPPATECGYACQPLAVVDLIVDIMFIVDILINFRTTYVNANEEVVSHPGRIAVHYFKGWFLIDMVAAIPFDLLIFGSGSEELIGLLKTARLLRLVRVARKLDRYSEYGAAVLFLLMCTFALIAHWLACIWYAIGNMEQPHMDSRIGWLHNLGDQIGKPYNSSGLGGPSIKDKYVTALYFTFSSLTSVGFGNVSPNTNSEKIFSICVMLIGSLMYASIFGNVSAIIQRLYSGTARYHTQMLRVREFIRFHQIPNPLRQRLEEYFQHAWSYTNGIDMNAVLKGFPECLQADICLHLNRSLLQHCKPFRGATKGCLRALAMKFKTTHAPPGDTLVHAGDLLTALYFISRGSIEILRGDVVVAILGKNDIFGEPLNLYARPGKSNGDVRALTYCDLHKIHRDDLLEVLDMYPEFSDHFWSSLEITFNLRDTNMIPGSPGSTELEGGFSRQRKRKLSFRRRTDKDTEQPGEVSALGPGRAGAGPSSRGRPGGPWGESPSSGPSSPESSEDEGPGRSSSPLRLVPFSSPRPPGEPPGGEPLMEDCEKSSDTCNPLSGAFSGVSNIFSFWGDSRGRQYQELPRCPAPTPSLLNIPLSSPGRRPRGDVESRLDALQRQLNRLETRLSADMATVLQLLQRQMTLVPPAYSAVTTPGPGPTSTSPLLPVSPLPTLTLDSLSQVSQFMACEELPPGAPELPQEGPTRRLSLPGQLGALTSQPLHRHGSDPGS
# KCNK3 inh: human KCNK3 channel inhibitors, primary screen, CHO cells, FluxOR thallium flux, B-score | FluxOR fluorescence; active compounds read low | B-score at 10 µM | actives 0.84% (n = 340,000) | AID 602410, 2012;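 active = B-score under library mean minus 4 SD, starting fluorescence ratio at most library mean plus 5 SD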;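 also: more negative B-score means stronger inhibition of thallium flux through KCNK3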
# KCC2 sec1: KCC2 modulators in sodium-free buffer, confirmation, cell-based, HEK293 KCC2, thallium flux, secondary assay; shares compounds with Cl transport mod; actives 15% (n = 3,700); FluoZin2 fluorescence; active compounds read high; normalised thallium flux (F/F0 slope) at 10 µM;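 active = thallium flux slope above the same plate's solvent-only control mean plus 3 SD; inconclusive = the two replicate wells disagree; inactive = no significant difference from solvent-only control wells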
# KCC2 bumet counter: thallium flux persisting under bumetanide in KCC2 cells, confirmation, counter-screen for KCC2 modulator project, cell-based, HEK293 KCC2, FluoZin2, secondary assay 3. shares compounds with Cl transport mod. HEK293-KCC2 + bumetanide/ouabain; active compounds read high. normalized thallium flux at 10 µM. actives 49% (n = 3,700);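 active = thallium entry rate above the same plate's blocked-transporter control wells by more than 3 SD; inconclusive = the two repeat wells disagree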;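 also: raw slope of fluorescence over initial fluorescence between 10 and 20 s after thallium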
# KCC2 sec2: KCC2 modulators without ouabain present, confirmation, cell-based, HEK293 KCC2, thallium flux, FluoZin2, secondary assay 2; shares compounds with Cl transport mod; thallium flux FluoZin2 fluorescence; actives lie on both sides; F/F0 rise rate, 10–20 s post-thallium; normalized thallium flux at 10 µM; actives 23% (n = 3,700);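 active = thallium flux slope more than 3 SD above or below the plate's solvent-only control mean, mostly below; inconclusive = the two repeat wells disagreed; inactive = no significant shift from solvent-only controls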;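 also: raw slope with 0.1% DMSO as baseline and bumetanide as block control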
# HEK293 Tl flux: thallium flux modulation in parental HEK cells, confirmation, counter-screen for KCC2 modulator project, cell-based, counterscreen 1. shares compounds with Cl transport mod. HEK293 parental cells, thallium flux FluoZin2, ouabain; baseline-ratio fluorescence slope, 10–20 s after thallium. thallium flux rate (normalised fluorescence) at 10 µM. actives 46% (n = 3,700);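 active = thallium flux rate significantly above the same plate's solvent-only control wells, beyond their mean plus 3 SD; inconclusive = the two replicate wells gave conflicting results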
# KCC2 ouabain: KCC2 inhibitors and activators, ouabain retest, confirmation, HEK-KCC2 cells; shares compounds with Cl transport mod; HEK293-KCC2, thallium flux FluoZin2 fluorescence; bidirectional: low = inhibitor, high = activator; raw Tl+ flux slope (below DMSO = inhibition, above = activation) at 10 µM; actives 48% (n = 3,700); AID 1717, 2009;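 active = thallium flux slope beyond 3 SD from same-plate DMSO control mean in most replicates, usually higher, sometimes lower; inconclusive = repeat tests gave conflicting results; inactive = no significant difference from controls in most replicates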;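 also: slope of initial-normalized fluorescence between seconds 10 and 20 after thallium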
# HEK counter2: native HEK Tl+ uptake effects, second counter-screen – HEK cells, counterscreen 2, counter-screen for KCC2 modulator project, confirmation; shares compounds with Cl transport mod; HEK293 parental, thallium flux FluoZin-2 fluorescence slope; thallium flux slope at 10 µM; actives 33% (n = 3,700); AID 1718, 2009;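 active = thallium flux slope above the same plate's solvent-control mean plus 3 SD in both duplicate wells; inconclusive = duplicate wells that disagreed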;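 also: run without ouabain in cells lacking the KCC2 cotransporter; slope of fluorescence scaled to its starting value between 10 and 20 s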
# Active calls of the source: *; i = inactive; ? = inconclusive; . = no result given.
SMILES,KCNK9 block,Cl transport mod,KCNQ1 block,KCNQ1 act,hERG protect,KCNK3 inh,KCC2 sec1,KCC2 bumet counter,KCC2 sec2,HEK293 Tl flux,KCC2 ouabain,HEK counter2
Cc1ccc2c(C)c(C(=O)N3CCCC(C(N)=O)C3)oc2c1C (stereo not drawn),i,.,i,i,-9,i,.,.,.,.,.,.
Cc1ccc(SCC(=O)NNC(=O)CNC(=O)c2ccccc2F)cc1,.,.,.,.,.,i,.,.,.,.,.,.
COc1cc2nc(=S)n3[nH]c(COc4ccccc4C)nc3c2cc1OC,i,-9.2*,i,i,-15,i,0.0088,0.0059,0.029,0.0061*,0.01*,?
CCCOP(=O)(c1ccc(N(C)C)cc1)C(O)c1ccc(Br)cc1 (stereo not drawn),i,.,i,i,-1,i,.,.,.,.,.,.
COc1ccccc1CN1CC(C(=O)NCCC2=CCCCC2)CCC1=O (stereo not drawn),i,.,i,i,-9,i,.,.,.,.,.,.
Cc1ccc(NC(=O)c2ncn(CC(=O)NCC(C)c3ccccc3)n2)cc1C (stereo not drawn),.,.,.,.,.,i,.,.,.,.,.,.
Cc1cccc(NC(=S)NCCC(c2ccccc2)c2ccccc2)c1,i,-0.36,i,i,-18,i,.,.,.,.,.,.
CCOc1ccc(N(C(C)C(=O)Nc2ccc(OC)cc2)S(C)(=O)=O)cc1 (stereo not drawn),i,-5*,i,i,-10,i,0.015,0.0046,0.029,0.0073,0.015,0.011
O=c1cc(CSc2nnnn2-c2ccccc2)nc2sccn12,i,-0.013,i,i,-3,i,.,.,.,.,.,.
c1ccc(CCc2nn3c(Cc4ccccc4)nnc3s2)cc1,i,-2.7*,i,i,-12,i,0.0073,0.0062,0.032,0.0065,0.018*,0.011
COCCNc1nc2c(c(=O)[nH]c(=O)n2C)n1CCCc1ccccc1,i,.,i,i,-9,i,.,.,.,.,.,.
O=C(COC(=O)/C=C/c1cccc(F)c1)Nc1ccc(Cl)cn1,i,0.71,i,i,-3,i,.,.,.,.,.,.
Cc1ccc(NC(=S)N=Nc2c(O)n(C)c3ccc(S(=O)(=O)N4CCOCC4)cc23)cc1C,i,7.4*,i,i,-1,i,0.011,0.013*,0.034,0.032*,?,0.018*
CCOc1cc(N2CCOCC2)c(OCC)cc1NC(=O)CN1C(=O)C2C3C=CC(C3)C2C1=O (stereo not drawn),i,0.92,i,i,-6,i,.,.,.,.,.,.
CC(=O)[C@@]1(O)CC[C@H]2[C@@H]3CCC4=CC(=O)CC[C@]4(C)[C@H]3CC[C@@]21C,i,0.61,i,i,-3,i,.,.,.,.,.,.
O=C(O)c1cc([N+](=O)[O-])ccc1NCc1ccccc1,i,-5.3*,i,i,-3,i,0.0099,0.0073,0.025*,0.0068,?,0.01
Cc1ccc(C)c(NC(=O)CSc2nnc([C@@H](N)Cc3ccccc3)o2)c1,i,-4.3*,i,i,-12,i,0.0089,0.0067,?,0.0068,0.014*,?
Cc1ccc(OCc2n[nH]c(=S)n2-c2ccccc2)cc1C,i,47*,i,i,-6,i,0.0068,0.069*,0.043*,0.02*,0.049*,0.024*
COCc1[nH]nc2c1C(c1ccccc1OC)C(C#N)=C(N)O2 (stereo not drawn),i,.,i,i,-5,i,.,.,.,.,.,.
CC[C@@H]1C/C=C\Cc2ccccc2[C@H](C(=O)C[C@H](O)CC(C)=O)OC1=O,.,.,.,.,.,i,.,.,.,.,.,.
CC(C)(C)CC(C)(C)c1ccc(O)c(Cc2ccc(Cl)cc2Cl)c1,.,.,.,.,.,i,.,.,.,.,.,.
COC(=O)C1CC(O)C(O)C(O)C1 (stereo not drawn),.,.,.,.,.,i,.,.,.,.,.,.
CC(C)c1ccc(NC(=S)NNC(=O)c2cccs2)cc1,i,25*,i,i,0,i,?,0.038*,0.027,0.018*,?,?
Cc1[nH]n(-c2ccccc2)c(=O)c1/C=N/NC(=O)c1cccc(F)c1,i,.,i,i,-14,i,.,.,.,.,.,.
O=C(c1cccc(S(=O)(=O)NCc2ccccc2)c1)N1CCCCC1,i,.,i,i,-19,i,.,.,.,.,.,.
